Experimental data taken from ChEMBL document CHEMBL1932938, “From COX-2 inhibitor nimesulide to potent anti-cancer agent: synthesis, in vitro, in vivo and pharmacokinetic evaluation” (Eur J Med Chem, 2012).

How the values were obtained:
SK-BR-3 [1] = test: Cell cycle arrest in human SK-BR-3 cells assessed as accumulation at G2/M phase at 0.10 uM after 3 hrs using propidium iodide staining by FACS analysis; type: functional
Method in brief: (§1)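 SKBR-3 cells in RPMI1640 with 10% heat-inactivated FBS at 37 °C and 5% CO₂ were treated for the stated times. Cells were fixed overnight in 70% EtOH at −20 °C, then stained with propidium iodide buffer (38 mM sodium citrate pH 7.5, 69 µM PI, 120 µg/mL RNase A) for 15 min at room temperature in the dark. Up to 1×10⁴ gated cells were analyzed by flow cytometry, giving percent distribution per phase.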

SK-BR-3 [2] = test: Cell cycle arrest in human SK-BR-3 cells assessed as accumulation at G2/M phase at 0.10 uM after 12 hrs using propidium iodide staining by FACS analysis; type: functional; method in brief: as §1
SK-BR-3 [3] = test: Cell cycle arrest in human SK-BR-3 cells assessed as accumulation at G1 phase at 0.25 uM after 12 hrs using propidium iodide staining by FACS analysis; type: functional; method in brief: as §1
SK-BR-3 [4] = test: Cell cycle arrest in human SK-BR-3 cells assessed as accumulation at G1 phase at 0.50 uM after 12 hrs using propidium iodide staining by FACS analysis; type: functional; method in brief: as §1
SK-BR-3 [5] = test: Cell cycle arrest in human SK-BR-3 cells assessed as accumulation at G1 phase at 5 uM after 12 hrs using propidium iodide staining by FACS analysis; type: functional; method in brief: as §1
SK-BR-3 [6] = test: Cell cycle arrest in human SK-BR-3 cells assessed as accumulation at S phase at 0.25 uM after 18 hrs using propidium iodide staining by FACS analysis; type: functional
SK-BR-3 [7] = test: Cell cycle arrest in human SK-BR-3 cells assessed as accumulation at G2/M phase at 0.50 uM after 18 hrs using propidium iodide staining by FACS analysis; type: functional; method in brief: as §1
SK-BR-3 [8] = test: Cell cycle arrest in human SK-BR-3 cells assessed as accumulation at Sub-G1 phase at 0.10 uM after 24 hrs using propidium iodide staining by FACS analysis; type: functional
SK-BR-3 [9] = test: Cell cycle arrest in human SK-BR-3 cells assessed as accumulation at G1 phase at 0.50 uM after 24 hrs using propidium iodide staining by FACS analysis; type: functional; method in brief: as §1
CCRF-CEM = test: Growth inhibition of human CCRF-CEM cells after 48 hrs by SRB assay; type: functional
MOLT-4 = test: Growth inhibition of human MOLT4 cells after 48 hrs by SRB assay; type: functional
RPMI-8226 = test: Growth inhibition of human RPMI8226 cells after 48 hrs by SRB assay; type: functional
HOP-62 = test: Growth inhibition of human HOP62 cells after 48 hrs by SRB assay; type: functional
KM12 = test: Growth inhibition of human KM12 cells after 48 hrs by SRB assay; type: functional
SF-295 = test: Growth inhibition of human SF295 cells after 48 hrs by SRB assay; type: functional
SNB-19 = test: Growth inhibition of human SNB19 cells after 48 hrs by SRB assay; type: functional
SNB-75 = test: Growth inhibition of human SNB75 cells after 48 hrs by SRB assay; type: functional
U-251 = test: Growth inhibition of human U251 cells after 48 hrs by SRB assay; type: functional
SK-MEL-28 = test: Growth inhibition of human SK-MEL-28 cells after 48 hrs by SRB assay; type: functional
SK-MEL-5 = test: Growth inhibition of human SK-MEL-5 cells after 48 hrs by SRB assay; type: functional
786-0 = test: Growth inhibition of human 786-0 cells after 48 hrs by SRB assay; type: functional
A498 = test: Growth inhibition of human A498 cells after 48 hrs by SRB assay; type: functional
RXF 393 = test: Growth inhibition of human RXF393 cells after 48 hrs by SRB assay; type: functional
PC-3 = test: Growth inhibition of human PC3 cells after 48 hrs by SRB assay; type: functional
Mus musculus = test: Toxicity in BALB/c athymic nu/nu mouse xenografted with human HT-29 cells assessed as effect on body weight at 5 mg/kg/day, ip administered 5 times per week for 3 weeks; type: organism-based; design: route intraperitoneal; settings: in vivo, 504 h
Method in brief: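 BALB/c nu/nu mice, three per group, each inoculated s.c. with HT29 cells in Matrigel at two sites. Dosing began once tumors reached about 200 mm³: 5 mg/kg/d i.p., five times weekly for three weeks, in sesame oil with 1% DMSO. Controls received vehicle only. Body weight was recorded weekly.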

SK-BR-3 [10] = test: Cell cycle arrest in human SK-BR-3 cells assessed as accumulation at Sub-G1 phase at 5 uM after 3 hrs using propidium iodide staining by FACS analysis; type: functional
SK-BR-3 [11] = test: Cell cycle arrest in human SK-BR-3 cells assessed as accumulation at S phase at 0.50 uM after 3 hrs using propidium iodide staining by FACS analysis; type: functional
SK-BR-3 [12] = test: Cell cycle arrest in human SK-BR-3 cells assessed as accumulation at G1 phase at 0.50 uM after 3 hrs using propidium iodide staining by FACS analysis; type: functional; method in brief: as §1
SK-BR-3 [13] = test: Cell cycle arrest in human SK-BR-3 cells assessed as accumulation at Sub-G1 phase at 0.25 uM after 6 hrs using propidium iodide staining by FACS analysis; type: functional
SK-BR-3 [14] = test: Cell cycle arrest in human SK-BR-3 cells assessed as accumulation at G1 phase at 0.25 uM after 6 hrs using propidium iodide staining by FACS analysis; type: functional; method in brief: as §1
SK-BR-3 [15] = test: Cell cycle arrest in human SK-BR-3 cells assessed as accumulation at Sub-G1 phase at 0.50 uM after 6 hrs using propidium iodide staining by FACS analysis; type: functional
SK-BR-3 [16] = test: Cell cycle arrest in human SK-BR-3 cells assessed as accumulation at G2/M phase at 0.50 uM after 6 hrs using propidium iodide staining by FACS analysis; type: functional; method in brief: as §1

## Cc1ccc(C)c(COc2cc(NC(=O)c3ccc4c(c3)OCO4)ccc2N(C)S(C)(=O)=O)c1
SK-BR-3 [1]
  Activity: 8.83%
SK-BR-3 [2]
  Activity: 12.05%
SK-BR-3 [3]
  Activity: 73.62%
SK-BR-3 [4]
  Activity: 63.15%
SK-BR-3 [5]
  Activity: 63.71%
SK-BR-3 [6]
  Activity: 6.81%
SK-BR-3 [7]
  Activity: 22.27%
SK-BR-3 [8]
  Activity: 11.78%
SK-BR-3 [9]
  Activity: 31.77%
CCRF-CEM
  GI50: 48.5 nM
  TGI: > 100000 nM
  growth inhibition (GI): Dose-dependent effect
CCRF-CEM; read-out: LC50 (the source's name)
  CC50: > 100000 nM
MOLT-4
  growth inhibition (GI): Dose-dependent effect
MOLT-4; MOLT-4, 48 h
  GI50: 163 nM
  TGI: > 100000 nM
MOLT-4; MOLT-4, 48 h, read-out: LC50 (the source's name)
  CC50: > 100000 nM
RPMI-8226
  growth inhibition (GI): Dose-dependent effect
RPMI-8226; RPMI-8226, 48 h
  GI50: 290 nM
RPMI-8226; RPMI-8226, 48 h, read-out: LC50 (the source's name)
  CC50: > 100000 nM
HOP-62
  growth inhibition (GI): Dose-dependent effect
HOP-62; HOP-62, 48 h
  GI50: 329 nM
  TGI: > 100000 nM
HOP-62; HOP-62, 48 h, read-out: LC50 (the source's name)
  CC50: > 100000 nM
KM12
  growth inhibition (GI): Dose-dependent effect
KM12; KM12, 48 h
  GI50: 85.5 nM
  TGI: 1130 nM
KM12; KM12, 48 h, read-out: LC50 (the source's name)
  CC50: > 100000 nM
SF-295
  growth inhibition (GI): Dose-dependent effect
SF-295; SF-295, 48 h
  GI50: 98.3 nM
  TGI: 626 nM
SF-295; SF-295, 48 h, read-out: LC50 (the source's name)
  CC50: > 100000 nM
SNB-19
  growth inhibition (GI): Dose-dependent effect
SNB-19; SNB-19, 48 h
  GI50: 537 nM
  TGI: > 100000 nM
SNB-19; SNB-19, 48 h, read-out: LC50 (the source's name)
  CC50: > 100000 nM
SNB-75
  growth inhibition (GI): Dose-dependent effect
SNB-75; SNB-75, 48 h
  GI50: 266 nM
SNB-75; SNB-75, 48 h, read-out: LC50 (the source's name)
  CC50: > 100000 nM
U-251
  growth inhibition (GI): Dose-dependent effect
U-251; U-251, 48 h
  GI50: 266 nM
  TGI: 21900 nM
U-251; U-251, 48 h, read-out: LC50 (the source's name)
  CC50: > 100000 nM
SK-MEL-28
  growth inhibition (GI): Dose-dependent effect
SK-MEL-28; SK-MEL-28, 48 h
  GI50: 692 nM
  TGI: > 100000 nM
SK-MEL-28; SK-MEL-28, 48 h, read-out: LC50 (the source's name)
  CC50: > 100000 nM
SK-MEL-5
  growth inhibition (GI): Dose-dependent effect
SK-MEL-5; SK-MEL-5, 48 h
  GI50: 253 nM
  TGI: 1650 nM
SK-MEL-5; SK-MEL-5, 48 h, read-out: LC50 (the source's name)
  CC50: 34100 nM
786-0
  growth inhibition (GI): Dose-dependent effect
786-0; 786-0, 48 h
  GI50: 191 nM
  TGI: 1110 nM
786-0; 786-0, 48 h, read-out: LC50 (the source's name)
  CC50: > 100000 nM
A498
  growth inhibition (GI): Dose-dependent effect
A498; A498, 48 h
  TGI: 853 nM
A498; A498, 48 h, read-out: LC50 (the source's name)
  CC50: > 100000 nM
RXF 393
  growth inhibition (GI): Dose-dependent effect
RXF 393; RXF 393, 48 h
  GI50: 128 nM
  TGI: 403 nM
PC-3
  growth inhibition (GI): Dose-dependent effect
PC-3; PC-3, 48 h
  GI50: 67.7 nM
  TGI: > 100000 nM
Mus musculus
  Activity: Non-toxic
SK-BR-3 [10]
  Activity: 2.81%
SK-BR-3 [11]
  Activity: 17.76%
SK-BR-3 [12]
  Activity: 67.14%
SK-BR-3 [13]
  Activity: 3.49%
SK-BR-3 [14]
  Activity: 72.21%
SK-BR-3 [15]
  Activity: 4.03%
SK-BR-3 [16]
  Activity: 13.9%
